The full list was thinned out, with hits kept by preference.
CHOP UPR activ – apoptotic UPR (CHOP) activation; CHO-CHOP luciferase reporter, luminescence; percent of tunicamycin response over DMSO baseline; AID 449763; activation, % at 10 µM; 0.34% of 330,000 active;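 active means at 10 µM dose, activation of 40% or more, normalized to positive control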;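 further: 100% = tunicamycin at 10 µg/mL and 0% = DMSO alone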
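Assay system: CHO cells with stable CHOP pathway luciferase reporter; Buffer or medium: F12 plus 10% serum; Times: 16-18 h cell attachment, then 6 h compound exposure, 37 °C; Signal: luciferase luminescence; Read-out basis: percent activation relative to tunicamycin control; Control set: tunicamycin high control, DMSO low control.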
UPR XBP1 act – activators of adaptive arm of unfolded protein response (XBP1); CHO-XBP1 luciferase reporter, IRE1-XBP1 UPR activation, luminescence; percent of tunicamycin response, DMSO as zero; activation, % at 20 µM; 0.33% of 330,000 active;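 active means versus positive control, 20 µM dose yields 30% or more activation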;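 further: 100% = tunicamycin at 10 µg/mL and 0% = DMSO only wells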
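Material: CHO cell line with stable XBP1 luciferase reporter; schedule: 16-18 h cell attachment at 37 °C, then 6 h compound exposure; signal: glow luminescence from Steady-Glo reagent; medium: serum-containing F12 medium, 10% FBS; benchmarks: tunicamycin 10 µg/mL and vehicle-only wells; read-out: percent activation relative to tunicamycin reference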
CHOP inh – CHOP inhibition in unfolded protein response; 3.8% of 220,000 active; inhibition, % at 10 µM; AID 2732; CHO-K1 CHOP-promoter luciferase, tunicamycin-induced, 15-18 h;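 active means compounds that reduced the stress-induced luciferase reporter signal by more than about 70% of percent inhibition, limit read from the data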;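 further: 0% = tunicamycin plus vehicle and 100% = wells without tunicamycin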
Jurkat NFkB inh – lowers PMA/ionomycin-induced NF-kB signal in Jurkat cells; PMA/ionomycin-induced NF-kB luciferase reporter, luminescence; inhibition, % at 4 µM; 0.53% of 330,000 active; AID 435003; in the data active means inhibition above about 50%
697 NFkB inh – inhibitors of the PMA/ionomycin-induced NF-kB reporter in 697 B cells; 697 B-cell NF-kB luciferase reporter, 16 h; 0.33% of 330,000 active; AID 435022; inhibition, % at 4 µM; in the data active means inhibition above about 35%
CHOP confirm – confirmation of CHOP induction inhibitors; shares compounds with CHOP inh; 45% of 2,100 active; CHO-CHOP promoter luciferase reporter, tunicamycin-induced, luminescence; inhibition, % at 10 µM;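 active means mean of three repeat readings of reporter signal inhibition above a set limit, cut at about 70% in these data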;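 further: 0% = tunicamycin plus vehicle and 100% = wells lacking tunicamycin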
Active calls of the source: *; . = no result given.

SMILES | CHOP UPR activ | UPR XBP1 act | CHOP inh | Jurkat NFkB inh | 697 NFkB inh | others
CCOC(=O)c1sc(N=Nc2c(O)[nH]c(=O)[nH]c2=O)c(C(=O)OCC)c1C | 3 | 14 | 105* | -11 | -23 | CHOP confirm=106*
Cc1cc(O)c2c(c1)C(=O)C13C(=C2O)C(=O)[C@H]2[C@@H](O)[C@@H]1[C@H]1[C@H](O)[C@@H]3C(=O)C3=C(O)c4c(O)cc(C)cc4C(=O)C312 (some centres not stated) | 4 | -3 | . | 4 | 28
Cc1ccc(S(=O)(=O)NCCC(=O)Nc2ccc(Cl)cc2C(=O)c2ccccc2)cc1 | 1 | -3 | 94* | 2 | 10
CCCCCCn1c(N)c(C(=O)NCCN2CCOCC2)c2nc3ccccc3nc21 | -2 | 4 | 86* | 6 | 7
Cc1cccc(OP(=O)(Oc2ccccc2)OC(c2ccccc2)C(F)(F)F)c1 (configuration not stated) | 1 | -4 | 76* | -11 | -24
O=C(COC(=O)c1ccc(O)cc1)Nc1ccc(Cl)cc1C(=O)c1ccccc1 | -2 | 0 | 102* | -1 | 11 | CHOP confirm=41
CN1CCN(/N=C/c2c(O)n(CCC3=CCCCC3)c(=S)[nH]c2=O)CC1 | 2 | -1 | 8 | 7 | 10
C=CCN1C(=O)/C(=C/c2cccs2)C(=O)NC1=S | . | . | 80* | . | .
CCOC(=O)c1c(NC(NC(=O)CF)C(Cl)(Cl)Cl)sc2c1CCCC2 (configuration not stated) | -1 | -4 | 74* | 1 | 13
CCCCC(CC)COCCCN=Cc1c(O)[nH]c(=S)[nH]c1=O (configuration not stated) | 1 | -2 | 36 | -8 | 16
N=C1c2ccccc2CN1NC(=O)c1ccco1 | -2 | -4 | . | -9 | -8
CCc1nnc(NS(=O)(=O)c2ccc(N=Cc3c(O)n(-c4ccc(Cl)cc4)c(=O)[nH]c3=O)cc2)s1 | -1 | 3 | 18 | -1 | 8
O=C(COc1ccccc1)Nc1ccc(Cl)cc1C(=O)c1ccccc1 | 1 | -5 | 96* | -17 | 23 | CHOP confirm=5
Cc1cccc(OCCn2cccc2/C=C2/C(=O)NC(=O)N(Cc3ccco3)C2=O)c1 | 3 | 1 | -32 | -6 | -7
O=c1c2ccccc2nc(/C=C/c2ccc(O)cc2)n1-c1ccc(O)cc1 | 7 | 4 | . | -23 | 16
C=CCN1C(=O)NC(=O)/C(=C\c2ccc(-c3ccccc3[N+](=O)[O-])o2)C1=O | 0 | 0 | 105* | 1 | 9 | CHOP confirm=-36
CCCCn1c(O)c(C(CC)=Nc2ccc(OC)cc2OC)c(=O)[nH]c1=O | -3 | -3 | 57 | 3 | -28
C[C@]12C[C@@H](O)[C@H](O)CC1=CCC1C2CC[C@@]2(C)C1CC[C@@H]2O (some centres not stated) | 0 | -2 | . | 9 | 9
O=S(=O)(c1ccc(F)cc1)N1CCCCC1c1cccnc1 (configuration not stated) | 1 | -1 | 20 | -3 | 17
CCC(C)N1C(=O)NC(=O)C2(Cc3c(ccc4ccccc34)N(C)C2)C1=O (configuration not stated) | 1 | -1 | 76* | -5 | 1
C[C@H](Cc1ccc2c(c1)OC(C(=O)O)(C(=O)O)O2)NC[C@H](O)c1cccc(Cl)c1 | . | . | -11 | . | .
CN(C)c1ccc(/C=C2/C(=N\O)C3CCN2CC3)cc1 | 9 | 2 | -5 | -24 | -53
CCCN(CCC)CCc1c[nH]c2ccc(C(N)=O)cc12 | . | . | -8 | . | .
C=CCn1c(O)c(C(CC)=Nc2ccc(N(CC)CC)cc2)c(=O)[nH]c1=O | 3 | -1 | 103* | 9 | -13 | CHOP confirm=96*
C[Se]C[C@H](N)C(=O)O | . | . | -5 | . | .
SMILES | CHOP UPR activ | UPR XBP1 act | CHOP inh | Jurkat NFkB inh | 697 NFkB inh | others
CCOC(=O)c1c(-n2c(C)cc(/C=C3/C(=O)NC(=O)N(CC)C3=O)c2C)sc2c1CCCC2 | 1 | -1 | . | -3 | 17
C[C@@H]1O[C@H](C[N+](C)(C)C)C[C@H]1O | . | . | 0 | . | .
FC(F)(F)c1ccc2c(c1)nnn2C1CCN(Cc2nnnn2Cc2ccccc2)CC1 | -3 | 0 | 88* | 14 | 8
CCn1cnc2c(Nc3cccc(Cl)c3)nc(N[C@@H]3CCCC[C@@H]3N)nc21 | . | . | -5 | . | .
CC(=O)Nc1ccc(C(=O)OCC(=O)Nc2ccc(Cl)cc2C(=O)c2ccccc2)cc1 | 0 | 0 | -7 | -6 | -17
COC(=O)C(O)(c1ccc(NC(=S)NC(=O)c2ccc(Cl)cc2Cl)c(C)c1)C(F)(F)F (configuration not stated) | 0 | 0 | 98* | 0 | -23 | CHOP confirm=106*
COc1ccc2c(c1)[C@@]13CCCC[C@H]1[C@@H](C2)NCC3 | . | . | -7 | . | .
O=[N+]([O-])c1ccc(O[C@@H]2O[C@H](CO)[C@@H](O)[C@H](O)[C@H]2F)c([N+](=O)[O-])c1 | . | . | 19 | . | .
O=c1[nH]c(=O)n(C2CCCCC2)c(O)c1/C=C/C=Nc1ccccc1 | 1 | 2 | 100* | -5 | -1 | CHOP confirm=36
O=C(CCC(=O)N1C[C@H]2C[C@@H](C1)c1cccc(=O)n1C2)NCc1ccc(F)cc1 | 2 | -1 | . | 5 | 7
CCOc1ccc(N=Cc2c(O)n(C(C)(C)C)c(=O)[nH]c2=O)cc1 | -1 | 1 | 99* | 15 | 6 | CHOP confirm=127*
CCSC(=O)N1CCCCCC1 | 4 | -2 | . | -3 | 10
COc1ccc(CN2C(=O)NC(=O)/C(=C\c3ccco3)C2=O)cc1 | 0 | 4 | 105* | 11 | -23 | CHOP confirm=-29
COc1cc(/C=C(/C)[N+](=O)[O-])ccc1OCc1ccccc1Cl | -11 | -7 | 106* | -44 | -15
Cc1ccc(/C=C2/C(=O)NC(=O)N(CCc3ccc(F)cc3)C2=O)o1 | 1 | -2 | 83* | 2 | -3
COCCCn1c(N)c(C(=O)NCCC(C)C)c2nc3ccccc3nc21 | -2 | 3 | 99* | -6 | 7 | CHOP confirm=99*
COC(=O)C1=C(c2ccc(F)cc2F)C[C@@H]2CC[C@H]1N2C(=O)NC1Cc2ccccc2C1 | -1 | -5 | . | -1 | 3
CCCCn1c(O)c(C(CC)=Nc2ccc(OCC)cc2)c(=O)[nH]c1=O | -2 | -2 | 91* | -4 | 3
Cc1cccc(-n2c(O)c(C=Nc3ccc(Br)cn3)c(=O)[nH]c2=O)c1 | 1 | -2 | 10 | -4 | 19
OC(c1ccccc1)(c1ccccc1)C1CCNCC1 | 2 | -4 | 108* | -5 | 4 | CHOP confirm=18
CCCCCCOC(=O)c1ccccc1N | 7 | 4 | 97* | -52 | -44 | CHOP confirm=103*
O=C1NC(=O)N(Cc2ccco2)C(=O)/C1=C/c1ccc(-c2cccc([N+](=O)[O-])c2)o1 | 29 | 12 | 98* | 2 | 10 | CHOP confirm=-104
CCN(CC)c1ncnc2c1ncn2[C@@H]1O[C@H](COP(=O)(O)OP(=O)(O)C(Br)(Br)P(=O)(O)O)[C@@H](O)[C@H]1O | . | . | -20 | . | .
C[C@]12CC[C@H](O)CC1=CCC1C2CC[C@]2(C)C(=O)[C@H](Br)CC12 (some centres not stated) | 0 | -4 | . | 7 | 31
CCCCC1(CCCC)C(=O)NC(=Nc2cccc(C)c2)NC1=O | 1 | 4 | 80* | -8 | -9

Assay outcomes deposited in PubChem BioAssay by several laboratories.
